≈ marks a conversion by molar mass, not a printed value. Calls of active or inactive are those of the source. No cut-off for these calls is given here.
Legend:
Staphylococcus aureus [1] = assay: Antibacterial activity against methicillin-resistant Staphylococcus aureus EMRSA-16 after 20 hrs by broth microdilution method; type: functional; settings: EMRSA-16, 20 h
How it was run: (§1)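 Broth microdilution per CLSI guidelines in Mueller Hinton Broth. Growth read as optical density at 600 nm after 20 h. MIC taken as the lowest concentration giving OD600 below 0.10. Run in triplicate.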

Pseudomonas aeruginosa [2] = assay: Antibacterial activity against Pseudomonas aeruginosa NCTC 13437 after 20 hrs by broth micro dilution method; type: functional; settings: NCTC 13437, 20 h
How it was run: (§2)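 Broth microdilution per CLSI guidelines in Mueller Hinton Broth. Growth was read as optical density at 600 nm after 20 hours. The MIC was taken as the lowest drug concentration at which OD600 stayed below 0.10. Run in triplicate.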

Staphylococcus aureus [3] = assay: Ratio of MBC to MIC against methicillin-sensitive Staphylococcus aureus ATCC 9144; type: functional
How it was run: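 MBC/MIC ratio from the broth microdilution MIC (Mueller Hinton Broth, OD600 <0.10 after 20 h, triplicate) and the MBC (MIC-plate wells at and above the MIC spotted on tryptic soy agar, 37 °C 24 h, no colonies). A ratio of 1 or 2 was taken as bactericidal; 4 or 16 as bacteriostatic.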

Staphylococcus aureus [4] = assay: Antibacterial activity against Staphylococcus aureus NCTC 6571 after 20 hrs by broth microdilution method; type: functional; settings: NCTC 6571, 20 h; how it was run: as §2
Staphylococcus aureus [5] = assay: Antibacterial activity against Staphylococcus aureus NCTC 8325 after 20 hrs by broth microdilution method; type: functional; settings: NCTC 8325, 20 h; how it was run: as §2
Staphylococcus aureus [6] = assay: Antibacterial activity against methicillin-resistant Staphylococcus aureus NCTC 12493 after 20 hrs by broth microdilution method; type: functional; settings: NCTC 12493, 20 h; how it was run: as §1
Klebsiella pneumoniae [7] = assay: Antibacterial activity against Klebsiella pneumoniae NCTC 13368 after 20 hrs by broth micro dilution method; type: functional; settings: NCTC 13368, 20 h; how it was run: as §2
Acinetobacter baumannii [8] = assay: Antibacterial activity against Acinetobacter baumannii ATCC 17978 after 20 hrs by broth micro dilution method; type: functional; settings: ATCC 17978, 20 h; how it was run: as §2
HeLa = assay: Cytotoxicity against human HeLa cells assessed as reduction in cell viability after 96 hrs by MTT assay; type: cell-based
How it was run: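 HeLa cells were kept in DMEM with 10% FBS, 2 mM L-glutamine, non-essential amino acids and penicillin-streptomycin at 37 °C, 5% CO2. 10,000 cells per well were plated and left 24 h. Compound was then added in triplicate for 96 h continuous exposure. MTT read-out was absorbance at 570 nm. IC50 came from dose-response analysis.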

Staphylococcus aureus [9] = assay: Antibacterial activity against Staphylococcus aureus A1988 after 20 hrs by broth microdilution method; type: functional; settings: A1988, 20 h; how it was run: as §2
Staphylococcus aureus [10] = assay: Antibacterial activity against Staphylococcus aureus isolate 13142 after 20 hrs by broth microdilution method; type: functional; settings: isolate 13142, 20 h; how it was run: as §2
[11] = test system: Staphylococcus epidermidis; assay: Antibacterial activity against Staphylococcus epidermidis ATCC 35984 after 20 hrs by broth microdilution method; type: functional; settings: RP62A; how it was run: as §2
Acinetobacter baumannii [12] = assay: Antibacterial activity against Acinetobacter baumannii ATCC BAA-1710 after 20 hrs by broth micro dilution method; type: functional; settings: ATCC BAA-1710, 20 h; how it was run: as §2
Staphylococcus aureus [13] = assay: Antibacterial activity against methicillin-resistant Staphylococcus aureus EMRSA-15 after 20 hrs by broth microdilution method; type: functional; settings: EMRSA-15, 20 h; how it was run: as §1
Staphylococcus aureus [14] = assay: Bactericidal activity against methicillin-sensitive Staphylococcus aureus ATCC 9144 after 24 hrs; type: functional; settings: ATCC 9144, 24 h
How it was run: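 From the MIC plate, 10ul was taken from every well at and above the MIC and spotted onto tryptic soy agar. Plates were incubated 24 h at 37 °C. The MBC was the concentration at which no colonies grew.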

WI-38 = assay: Cytotoxicity against human WI38 cells assessed as reduction in cell viability after 96 hrs by MTT assay; type: cell-based; settings: WI-38, 96 h
How it was run: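 WI-38 lung fibroblasts were kept in DMEM with 15% FBS, 2 mM L-glutamine, non-essential amino acids and penicillin-streptomycin at 37 °C, 5% CO2. 10,000 cells per well were plated and left 24 h. Compound was then added in triplicate for 96 h continuous exposure. MTT read-out was absorbance at 570 nm. IC50 came from dose-response fitting.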

Klebsiella pneumoniae [15] = assay: Antibacterial activity against Klebsiella pneumoniae M6 after 20 hrs by broth micro dilution method; type: functional; settings: M6, 20 h; how it was run: as §2
Staphylococcus aureus [16] = assay: Antibacterial activity against Staphylococcus aureus BGW541 after 20 hrs by broth microdilution method; type: functional; settings: BGW541, 20 h; how it was run: as §2
Staphylococcus aureus [17] = assay: Antibacterial activity against methicillin-sensitive Staphylococcus aureus ATCC 9144 after 20 hrs by broth micro dilution method; type: functional; settings: ATCC 9144, 20 h; how it was run: as §2
Staphylococcus aureus [18] = assay: Bacteriostatic activity against methicillin-resistant Staphylococcus aureus EMRSA-15 at 4 times MIC after 5 to 24 hrs by time kill assay; type: functional
How it was run: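 Mueller Hinton Broth flasks (50 mL) inoculated at ~10^6 cfu/mL. Agent added at 4x MIC and shaken at 200 rpm, 37 °C. Samples taken hourly for 8 h and at 24 h. Viable counts by modified Miles-Misra dilution. Values are the average of at least three replicate experiments, SEM shown.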

Pseudomonas aeruginosa [19] = assay: Antibacterial activity against Pseudomonas aeruginosa PAO1 after 20 hrs by broth micro dilution method; type: functional; settings: PAO1, 20 h; how it was run: as §2

| SMILES | MIC (Staphylococcus aureus [1]) [µg/mL] | MIC (Pseudomonas aeruginosa [2]) [µg/mL] | MIC (Staphylococcus aureus [4]) [µg/mL] | MIC (Staphylococcus aureus [5]) [µg/mL] | MIC (Staphylococcus aureus [6]) [µg/mL] | MIC (Klebsiella pneumoniae [7]) [µg/mL] | MIC (Acinetobacter baumannii [8]) [µg/mL] | IC50 (HeLa) [µM] | MIC (Staphylococcus aureus [9]) [µg/mL] | MIC (Staphylococcus aureus [10]) [µg/mL] | MIC [11] [µg/mL] | MIC (Acinetobacter baumannii [12]) [µg/mL] | MIC (Staphylococcus aureus [13]) [µg/mL] | IC50 (WI-38) [µM] | MIC (Klebsiella pneumoniae [15]) [µg/mL] | MIC (Staphylococcus aureus [16]) [µg/mL] | MIC (Staphylococcus aureus [17]) [µg/mL] | MIC (Pseudomonas aeruginosa [19]) [µg/mL] | also measured |
| --- | --- | --- | --- | --- | --- | --- | --- | --- | --- | --- | --- | --- | --- | --- | --- | --- | --- | --- | --- |
| O=[N+]([O-])c1ccc(C2=NOC(c3ccc(N4CCN(Cc5cccnc5)CC4)cc3)C2)o1 (stereo unspecified) | 32 (≈ 73.8 µM) | > 128 | 16 (≈ 36.9 µM) | 16 (≈ 36.9 µM) | 4 to 8 (≈ 9.23 to 18.5 µM) | > 128 | > 128 | > 50 | 8 (≈ 18.5 µM) | 8 to 16 (≈ 18.5 to 36.9 µM) | 4 to 8 (≈ 9.23 to 18.5 µM) | > 128 | 16 (≈ 36.9 µM) | > 50 | > 128 | 8 (≈ 18.5 µM) | 16 (≈ 36.9 µM) | > 128 | Ratio (Staphylococcus aureus [3]): 8; MBC (Staphylococcus aureus [14]): ≥ 128 µg/mL; Activity (Staphylococcus aureus [18]): Active |
| O=[N+]([O-])c1ccc(C2=NOC(c3ccc(-c4ccccn4)cc3)C2)o1 (stereo unspecified) | > 128 |  |  |  |  |  |  | > 50 |  |  |  |  | > 128 | > 50 |  |  | > 128 |  |  |
| O=[N+]([O-])c1ccc(C2=NOC(c3ccc(N4CCN(Cc5ccccn5)CC4)cc3)C2)o1 (stereo unspecified) | 32 (≈ 73.8 µM) | > 128 | 16 to 32 (≈ 36.9 to 73.8 µM) | 16 (≈ 36.9 µM) | 8 (≈ 18.5 µM) | > 128 | > 128 | > 50 | 16 (≈ 36.9 µM) | 8 to 16 (≈ 18.5 to 36.9 µM) | 8 to 16 (≈ 18.5 to 36.9 µM) | > 128 | 32 (≈ 73.8 µM) | > 50 | > 128 | 8 to 16 (≈ 18.5 to 36.9 µM) | 16 (≈ 36.9 µM) | > 128 | Ratio (Staphylococcus aureus [3]): 8; MBC (Staphylococcus aureus [14]): ≥ 128 µg/mL |
| O=C(O)c1cn(C2CC2)c2cc(N3CCNCC3)c(F)cc2c1=O [CIPROFLOXACIN] | 32 (≈ 96.6 µM) |  | 0.25 to 0.5 (≈ 0.754 to 1.51 µM) | 0.125 to 0.25 (≈ 0.377 to 0.754 µM) | 0.5 (≈ 1.51 µM) |  |  |  | 0.25 (≈ 0.754 µM) | 0.25 (≈ 0.754 µM) | 0.125 to 0.5 (≈ 0.377 to 1.51 µM) |  | 32 (≈ 96.6 µM) |  |  | 0.5 (≈ 1.51 µM) |  |  |  |
| CC1(C)S[C@@H]2[C@H](NC(=O)[C@H](N)c3ccc(O)cc3)C(=O)N2[C@H]1C(=O)O [AMOXICILLIN] | > 128 |  | 0.25 (≈ 0.684 µM) | 0.25 to 0.5 (≈ 0.684 to 1.37 µM) | > 128 |  |  |  | > 128 | 0.25 (≈ 0.684 µM) | 128 (≈ 350 µM) |  | 128 (≈ 350 µM) |  |  | 0.25 to 0.5 (≈ 0.684 to 1.37 µM) | 0.1 to 2 (≈ 0.274 to 5.47 µM) |  |  |
| O=[N+]([O-])c1ccc(C2=NOC(c3ccc(-c4cccnc4)cc3)C2)o1 (stereo unspecified) | 16 (≈ 47.7 µM) |  |  |  |  |  |  | > 50 |  |  |  |  | 64 (≈ 191 µM) | > 50 |  |  | 32 (≈ 95.4 µM) |  |  |
| O=C1CN(/N=C/c2ccc([N+](=O)[O-])o2)C(=O)N1 [NITROFURANTOIN] | 16 (≈ 67.2 µM) |  | 16 (≈ 67.2 µM) | 16 (≈ 67.2 µM) | 16 (≈ 67.2 µM) |  |  |  | 16 (≈ 67.2 µM) | 16 (≈ 67.2 µM) | 16 (≈ 67.2 µM) |  | 16 (≈ 67.2 µM) |  |  | 16 (≈ 67.2 µM) | 16 (≈ 67.2 µM) |  |  |
| COc1ccc(CN2CCN(c3ccc(C4CC(c5ccc([N+](=O)[O-])o5)=NO4)cc3)CC2)cn1 (stereo unspecified) | 32 (≈ 69 µM) | > 128 |  |  |  | > 128 | > 128 | > 50 |  |  |  | > 128 | 128 (≈ 276 µM) | > 50 | > 128 |  | 32 (≈ 69 µM) | > 128 |  |
| CC(C)(C)OC(=O)N1CCN(c2ccc(C3CC(c4ccc([N+](=O)[O-])o4)=NO3)cc2)CC1 (stereo unspecified) | > 128 | > 128 |  |  |  | > 128 | > 128 | > 50 |  |  |  | > 128 | > 128 | > 50 | > 128 |  | 32 (≈ 72.3 µM) | > 128 |  |
| O=[N+]([O-])c1ccc(C2=NOC(c3ccc(-c4ccncc4)cc3)C2)o1 (stereo unspecified) | 64 (≈ 191 µM) |  |  |  |  |  |  | > 50 |  |  |  |  | 128 (≈ 382 µM) | > 50 |  |  | 64 (≈ 191 µM) |  |  |
| COc1cccc2c1C(=O)c1c(O)c3c(c(O)c1C2=O)C[C@@](O)(C(=O)CO)C[C@@H]3O[C@H]1C[C@H](N)[C@H](O)[C@H](C)O1 [DOXORUBICIN] |  |  |  |  |  |  |  | 0.071 |  |  |  |  |  | 0.071 |  |  |  |  |  |
| O=[N+]([O-])c1ccc(C2=NOC(c3ccc(N4CCN(Cc5ccc(F)nc5)CC4)cc3)C2)o1 (stereo unspecified) | 16 (≈ 35.4 µM) | > 128 |  |  |  | > 128 | > 128 | > 50 |  |  |  | > 128 | 128 (≈ 284 µM) | > 50 | > 128 |  | 32 (≈ 70.9 µM) | > 128 |  |
| O=[N+]([O-])c1ccc(C2=NOC(c3ccc(N4CCN(Cc5ccncc5)CC4)cc3)C2)o1 (stereo unspecified) | 128 (≈ 295 µM) | > 128 |  |  |  | > 128 | > 128 | > 50 |  |  |  | > 128 | > 128 | > 50 | > 128 |  | 16 (≈ 36.9 µM) | > 128 |  |

Source: ChEMBL document CHEMBL4052664, “Novel pyridyl nitrofuranyl isoxazolines show antibacterial activity against multiple drug resistant Staphylococcus species” (Bioorg Med Chem, 2017)
